Assay results taken from ChEMBL document CHEMBL5579858, “Design, synthesis, and structure-activity relationship studies of 6,7-dihydro-5H-pyrrolo[1,2-b][1,2,4]triazole derivatives as necroptosis inhibitors” (RSC Med Chem, 2024).

How the values were obtained:
[1] = Anti-necroptotic activity in human I2.1 cells assessed as inhibition of TNFalpha-induced necroptosis by measuring necroptosis recovery at 10 nM preincubated for 1 hr followed by TNFalpha addition and measured after 24 hrs by CCK-8 assay relative to control; format: functional; design: scale not given: the % may be the effect or the level left; conditions: time 25 hrs
Summary of the method: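 Human I2.1 cells from ATCC, seeded at low density in growth medium and incubated overnight. Compound added first. After 1 h, stimulated with TNF-α 20 ng mL⁻¹ and incubated a further 24 h. Viability read by CCK-8. Recovery is mean ± SD of at least two assays.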

[2] = molecular target: T1, Receptor-interacting serine/threonine-protein kinase 1 (Homo sapiens) (UniProt Q13546); assay: Inhibition of recombinant human N-terminal GST-tagged RIPK1 (1 to 327 residues) expressed in baculovirus infected Sf9 insect cells at 1 uM using myelin basic protein as substrate by ADP-glo assay relative to control
T1 sequence (whole entry): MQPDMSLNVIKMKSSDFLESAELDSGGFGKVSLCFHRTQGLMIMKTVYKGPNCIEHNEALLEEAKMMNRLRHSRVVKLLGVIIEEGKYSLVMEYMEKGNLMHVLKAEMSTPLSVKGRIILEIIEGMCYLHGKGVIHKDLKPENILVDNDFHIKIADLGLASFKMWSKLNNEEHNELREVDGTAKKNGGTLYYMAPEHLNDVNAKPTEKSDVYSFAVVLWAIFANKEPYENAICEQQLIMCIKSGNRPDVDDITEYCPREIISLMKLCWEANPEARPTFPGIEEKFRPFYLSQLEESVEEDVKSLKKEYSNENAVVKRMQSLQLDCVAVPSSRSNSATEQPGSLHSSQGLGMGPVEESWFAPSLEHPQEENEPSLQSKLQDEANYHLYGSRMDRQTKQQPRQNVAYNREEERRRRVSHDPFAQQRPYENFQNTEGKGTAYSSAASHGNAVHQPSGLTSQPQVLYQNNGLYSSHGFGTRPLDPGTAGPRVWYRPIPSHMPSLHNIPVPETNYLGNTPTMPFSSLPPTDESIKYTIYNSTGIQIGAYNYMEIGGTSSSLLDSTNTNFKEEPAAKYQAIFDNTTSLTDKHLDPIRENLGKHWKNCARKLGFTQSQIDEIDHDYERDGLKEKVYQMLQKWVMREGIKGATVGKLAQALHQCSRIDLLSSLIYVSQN
Summary of the method: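 RIPK1 kinase activity tested at 1 μM. Read-out is luminescence. Inhibition% = (DMSO-control specific signal − inhibitor specific signal)/DMSO-control specific signal × 100.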

Hepa 1-6 [3] = assay: Anti-necroptotic activity in mouse Hepa1-6 cells assessed as inhibition of TNFalpha/BV6/Z-VAD-induced necroptosis by measuring necroptosis recovery at 10 nM measured after 24 hrs by CCK-8 assay relative to control; format: functional; design: scale not given: the % may be the effect or the level left
Summary of the method: (§1)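 Murine Hepa1-6 cells from ATCC, seeded at low density and incubated overnight. Z-VAD 10 μM added 1 h ahead. Necroptosis then induced with TNF-α 20 ng mL⁻¹ plus BV6 10 μM, together with compound, for 24 h. Viability read by CCK-8. Recovery is mean ± SD of at least two assays.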

Hepa 1-6 [4] = assay: Anti-necroptotic activity in mouse Hepa1-6 cells assessed as inhibition of TNFalpha/BV6/Z-VAD-induced necroptosis by measuring necroptosis recovery at 1 uM measured after 24 hrs by CCK-8 assay relative to control; format: functional; design: scale not given: the % may be the effect or the level left; summary of the method: as §1
[5] = AUClast in Sprague-Dawley rat at 3 mg/kg, po by LC-MS/MS analysis; format: ADME, organism-based; conditions: in vivo
Summary of the method: (§2)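 Male Sprague Dawley rats, N = 3. Single oral dose of 3 mg kg⁻¹ in DMSO/0.5% HMPC (5/95, v/v). Blood taken at 0.25, 0.5, 1, 2, 4, 8 and 24 h. Serum drug levels measured by LC-MS/MS. Parameters reported as means.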

[6] = Tmax in Sprague-Dawley rat at 3 mg/kg, po by LC-MS/MS analysis; format: ADME, organism-based; conditions: in vivo; summary of the method: as §2
[7] = Cmax in Sprague-Dawley rat at 3 mg/kg, po by LC-MS/MS analysis; format: ADME, organism-based; conditions: in vivo; summary of the method: as §2
[8] = Elimination half-life in Sprague-Dawley rat at 3 mg/kg, po by LC-MS/MS analysis; format: ADME, organism-based; conditions: in vivo, read-out: beta t1/2 (converted); summary of the method: as §2
Hepa 1-6 [9] = assay: Anti-necroptotic activity in mouse Hepa1-6 cells assessed as inhibition of TNFalpha/BV6/Z-VAD-induced necroptosis by measuring necroptosis recovery at 100 nM measured after 24 hrs by CCK-8 assay relative to control; format: functional; design: scale not given: the % may be the effect or the level left; summary of the method: as §1
HT-29 = assay: Anti-necroptotic activity in human HT-29 cells assessed as inhibition of TNFalpha/Z-VAD-fmk/AT-406-induced necroptosis preincubated for 30 mins followed by TNFalpha/Z-VAD-fmk/AT-406 addition and measured after 16 to 20 hrs by CCK-8 assay; format: functional, cell-based

Row | SMILES | Activity [1] | Activity (Hepa 1-6 [3]) | Activity (Hepa 1-6 [4]) | further results
1 | Cc1ccc(OCCCC(C)(C)O)cc1-c1cnnc(NC(=O)c2nc3n(n2)C(c2ccccc2)CC3)c1 (stereo not given) | 53.6% | – | – | –
2 | Cc1ccc(OCCC2CCOCC2)cc1-c1ccnc(NC(=O)c2nc3n(n2)[C@H](c2ccccc2)C[C@@H]3F)c1 | 70.5% | 111.4% | – | inhibition [2]: 78.8%
3 | COc1ccc(C)c(-c2ccnc(NC(=O)c3nc4n(n3)C(c3ccccc3)CC4)c2)c1 (stereo not given) | 73.7% | – | – | –
4 | Cc1ccc(OCCCC(C)(C)O)cc1-c1cc(NC(=O)c2nc3n(n2)C(c2ccccc2)CC3)ncc1F (stereo not given) | 58.1% | – | – | –
5 | Cc1ccc(OCCN2CCOCC2)cc1-c1ccnc(NC(=O)c2nc3n(n2)[C@@H](c2ccccc2)C[C@H]3F)c1 | – | – | – | inhibition [2]: < 0%
6 | CC(C)(O)CCCOc1ccc(Cl)c(-c2ccnc(NC(=O)c3nc4n(n3)C(c3ccccc3)CC4)c2)c1 (stereo not given) | 80.6% | – | 2.9% | –
7 | Cc1ccc(OCCCC(C)(C)O)cc1-c1ccnc(NC(=O)c2nc3n(n2)C(C2CCCCC2)CC3)c1 (stereo not given) | 61.2% | – | – | –
8 | CC(C)(O)CCCOc1cccc(-c2ccnc(NC(=O)c3nc4n(n3)C(c3ccccc3)CC4)c2)c1 (stereo not given) | 86.1% | – | 2.2% | –
9 | Cc1ccc(OCCCC(C)(C)O)cc1-c1ccnc(NC(=O)c2nc3n(n2)C(C2CCCC2)CC3)c1 (stereo not given) | 73.2% | – | – | –
10 | Cc1ccc(OCCN2CCOCC2)cc1-c1ccnc(NC(=O)c2nc3n(n2)[C@H](c2ccccc2)C[C@@H]3F)c1 | 97.9% | 102.4% | – | inhibition [2]: 79.1%; AUC(0-t) [5]: 15.2 ng·h/mL; Tmax [6]: 0.67 h; Cmax [7]: 8.9 ng/mL; half-life [8]: 1.91 h
11 | Cc1ccc(OCCCC(C)(C)O)cc1-c1ccnc(NC(=O)c2nc3n(n2)C(c2ccc(F)cc2)CC3)c1 (stereo not given) | 60.1% | – | – | –
12 | Cc1ccc(OCCCC(C)(C)O)cc1-c1cc(NC(=O)c2nc3n(n2)C(c2ccccc2)CC3)ncc1C (stereo not given) | 72.7% | – | – | –
13 | Cc1ccc(OCCCC(C)(C)O)cc1-c1ccnc(NC(=O)c2nc3n(n2)[C@H](c2ccccc2)C[C@H]3F)c1 (relative stereo) | 98.9% | 6.3% | 104.2% | Activity (Hepa 1-6 [9]): 41.3%
14 | Cc1ccc(OCCCC(C)(C)O)cc1-c1ccnc(NC(=O)c2nc3n(n2)C(c2cccc(F)c2)CC3)c1 (stereo not given) | 58.1% | – | – | –
15 | Cc1ccc(OCCCC(C)(C)O)cc1-c1ccnc(NC(=O)c2nc3n(n2)C(c2ccccc2F)CC3)c1 (stereo not given) | 62.7% | – | – | –
16 | Cc1ccc(OCCC2CCOCC2)cc1-c1ccnc(NC(=O)c2nc3n(n2)[C@@H](c2ccccc2)C[C@H]3F)c1 | – | – | – | inhibition [2]: < 0%
17 | Cc1ccc(OCCCC(C)(C)O)cc1-c1ccnc(NC(=O)c2nc(Cc3ccccc3)n[nH]2)c1 | 90% | – | <0% | IC50 (HT-29): < 100 nM
18 | Cc1ccc(OCCC2CCOCC2)cc1-c1ccnc(NC(=O)c2nc3n(n2)C(c2ccccc2)CC3)c1 (stereo not given) | 91.9% | 3.7% | 96.6% | Activity (Hepa 1-6 [9]): 10.7%
19 | Cc1ccc(OCCCC(C)(C)O)cc1-c1ccnc(NC(=O)c2nc3n(n2)[C@@H](c2ccccc2)C[C@H]3F)c1 (relative stereo) | 80.6% | 100.5% | 110% | Activity (Hepa 1-6 [9]): 107.6%
20 | Cc1ccc(OCCCC(C)(C)O)cc1-c1ccnc(NC(=O)c2nc3n(n2)C(c2ccccc2)CC3)c1 (stereo not given) | 81.2% | 5.5% | 86.6% | Activity (Hepa 1-6 [9]): 26.1%
21 | Cc1ccc(OCCCC(C)(C)O)cc1-c1cc(NC(=O)c2nc3n(n2)C(c2ccccc2)CC3)ncc1Cl (stereo not given) | 56.2% | – | – | –
22 | Cc1ccc(OCCCC#N)cc1-c1ccnc(NC(=O)c2nc3n(n2)C(c2ccccc2)CC3)c1 (stereo not given) | 35.8% | – | – | –
23 | Cc1ccc(OCC(C)(C)O)cc1-c1ccnc(NC(=O)c2nc3n(n2)C(c2ccccc2)CC3)c1 (stereo not given) | 98.2% | 3.8% | 94.1% | Activity (Hepa 1-6 [9]): 10.9%
